Measurements as given in ChEMBL document CHEMBL4837261, “Optimization of TopoIV Potency, ADMET Properties, and hERG Inhibition of 5-Amino-1,3-dioxane-Linked Novel Bacterial Topoisomerase Inhibitors: Identification of a Lead with In Vivo Efficacy against MRSA” (J Med Chem, 2021).
In brackets after ≈: the same amount, converted by molar mass. Activity calls are given as the source filed them. The calls are words filed in the database; no cut-off is given here.

How the values were obtained:
[1] = Metabolic stability in CD1 mouse liver microsomes assessed as intrinsic clearance at 2 uM measured up to 120 mins by LC-MS/MS analysis; format: ADME, Microsome; details: 2 h
[2] = Metabolic stability in CD1 mouse liver microsomes assessed as half life at 2 uM measured up to 120 mins by LC-MS/MS analysis; format: ADME, Microsome
[3] = biological target: T1, DNA gyrase (Staphylococcus aureus) (UniProt P0A0K8+P20831); experiment: Inhibition of Staphylococcus aureus DNA Gyrase assessed as reduction in supercoiling pBR322 DNA by measuring induction of single strand breaks at 100 uM by ethidium bromide staining based agarose gel electrophoresis; format: protein-complex assay
[4] = biological target: T1, DNA gyrase (Staphylococcus aureus); experiment: Inhibition of Staphylococcus aureus DNA Gyrase assessed as reduction in supercoiling pBR322 DNA by measuring induction of double strand breaks at 200 uM by ethidium bromide staining based agarose gel electrophoresis; format: protein-complex assay
Staphylococcus aureus [5] = experiment: Antibacterial activity against Staphylococcus aureus ATCC 29213 by CLSI method; format: functional
Staphylococcus aureus [6] = experiment: Antibacterial activity against methicillin-resistant Staphylococcus aureus USA300 by CLSI method; format: functional
Staphylococcus aureus [7] = experiment: Antibacterial activity against cystic fibrosis isolate Staphylococcus aureus by CLSI method; format: functional
DNA gyrase [8] = biological target: DNA gyrase (Staphylococcus aureus, UniProt P0A0K8+P20831); experiment: Inhibition of Staphylococcus aureus Gyrase supercoiling activity assessed as reduction in supercoiling pBR322 DNA by measuring relaxation by bromophenol blue staining based TAE gel method; format: protein-complex assay
Topoisomerase IV = Topoisomerase IV (Staphylococcus aureus, UniProt P0C1S7+P0C1U9); experiment: Inhibition of Staphylococcus aureus topoisomerase IV decatenation activity using kDNA as substrate by ethidium bromide/bromophenol blue staining based agarose gel electrophoresis analysis; format: protein-complex assay
Staphylococcus aureus [9] = experiment: Antibacterial activity against Staphylococcus aureus 3527 by CLSI method; format: functional
Staphylococcus aureus [10] = experiment: Antibacterial activity against Staphylococcus aureus harbouring GyrA D83N mutant by CLSI method; format: functional
K562 = experiment: Growth inhibition of log-phase human K562 cells incubated for 48 hrs by NBTI cell counting analysis; format: functional, cell-based; details: k562
[11] = Growth inhibition of human K/VP.5 cells incubated for 48 hrs by NBTI cell counting analysis; format: functional; details: K562, 48 h
[12] = biological target: Voltage-gated inwardly rectifying potassium channel KCNH2 (Homo sapiens, UniProt Q12809); experiment: Inhibition of human ERG
Procedure, shortened: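 hERG channel inhibition was measured on the IonWorks Barracuda automated patch system. IC50 came from eight-point concentration–response curves with four replicates per concentration.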

Staphylococcus aureus [13] = experiment: Antibacterial activity against Staphylococcus aureus by CLSI method; format: functional
Procedure, shortened: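 MICs were determined by broth microdilution per CLSI guidelines, in triplicate at minimum. Strains were S. aureus ATCC 29213, MRSA USA300 and a cystic fibrosis respiratory isolate, and ranges are given where seen.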

Enterococcus sp. = experiment: Antibacterial activity against Enterococcus sp. by CLSI method; format: functional
Streptococcus pneumoniae = experiment: Antibacterial activity against Streptococcus pneumoniae by CLSI method; format: functional
Acinetobacter baumannii = experiment: Antibacterial activity against Acinetobacter baumannii by CLSI method; format: functional
Bacillus anthracis = experiment: Antibacterial activity against Bacillus anthracis by CLSI method; format: functional
DNA gyrase [14] = biological target: DNA gyrase (Staphylococcus aureus, UniProt P0A0K8+P20831, D83N); experiment: Inhibition of Staphylococcus aureus DNA Gyrase D83N mutant assessed as reduction in supercoiling pBR322 DNA by measuring relaxation by bromophenol blue staining based TAE gel method
[15] = Plasma protein binding in mouse; format: ADME, cell-free; details: read-out: PPB (converted)
Procedure, shortened: (§1)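 Run at Charles River (Worcester). Plasma protein binding was measured in mouse, dog and human plasma. Thermodynamic solubility was measured in buffer at pH 7.4.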

[16] = Plasma protein binding in dog; format: ADME, cell-free, Canis lupus familiaris; details: read-out: PPB (converted); procedure, shortened: as §1
[17] = Plasma protein binding in human; format: ADME, cell-free; details: read-out: PPB (converted); procedure, shortened: as §1
[18] = Thermodynamic solubility of the compound at pH 7.4; format: physicochemical; details: buffer, read-out: Therm_solubility; procedure, shortened: as §1
Staphylococcus aureus [19] = experiment: Antibacterial activity against fluoroquinolone-resistant methicillin-resistant Staphylococcus aureus by CLSI method; format: functional
Procedure, shortened: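 MICs against ciprofloxacin-resistant MRSA USA300, determined following CLSI guidelines. Each determination was run at least in triplicate, and observed ranges were reported where appropriate.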

Chain of Voltage-gated inwardly rectifying potassium channel KCNH2 (Q12809 whole entry): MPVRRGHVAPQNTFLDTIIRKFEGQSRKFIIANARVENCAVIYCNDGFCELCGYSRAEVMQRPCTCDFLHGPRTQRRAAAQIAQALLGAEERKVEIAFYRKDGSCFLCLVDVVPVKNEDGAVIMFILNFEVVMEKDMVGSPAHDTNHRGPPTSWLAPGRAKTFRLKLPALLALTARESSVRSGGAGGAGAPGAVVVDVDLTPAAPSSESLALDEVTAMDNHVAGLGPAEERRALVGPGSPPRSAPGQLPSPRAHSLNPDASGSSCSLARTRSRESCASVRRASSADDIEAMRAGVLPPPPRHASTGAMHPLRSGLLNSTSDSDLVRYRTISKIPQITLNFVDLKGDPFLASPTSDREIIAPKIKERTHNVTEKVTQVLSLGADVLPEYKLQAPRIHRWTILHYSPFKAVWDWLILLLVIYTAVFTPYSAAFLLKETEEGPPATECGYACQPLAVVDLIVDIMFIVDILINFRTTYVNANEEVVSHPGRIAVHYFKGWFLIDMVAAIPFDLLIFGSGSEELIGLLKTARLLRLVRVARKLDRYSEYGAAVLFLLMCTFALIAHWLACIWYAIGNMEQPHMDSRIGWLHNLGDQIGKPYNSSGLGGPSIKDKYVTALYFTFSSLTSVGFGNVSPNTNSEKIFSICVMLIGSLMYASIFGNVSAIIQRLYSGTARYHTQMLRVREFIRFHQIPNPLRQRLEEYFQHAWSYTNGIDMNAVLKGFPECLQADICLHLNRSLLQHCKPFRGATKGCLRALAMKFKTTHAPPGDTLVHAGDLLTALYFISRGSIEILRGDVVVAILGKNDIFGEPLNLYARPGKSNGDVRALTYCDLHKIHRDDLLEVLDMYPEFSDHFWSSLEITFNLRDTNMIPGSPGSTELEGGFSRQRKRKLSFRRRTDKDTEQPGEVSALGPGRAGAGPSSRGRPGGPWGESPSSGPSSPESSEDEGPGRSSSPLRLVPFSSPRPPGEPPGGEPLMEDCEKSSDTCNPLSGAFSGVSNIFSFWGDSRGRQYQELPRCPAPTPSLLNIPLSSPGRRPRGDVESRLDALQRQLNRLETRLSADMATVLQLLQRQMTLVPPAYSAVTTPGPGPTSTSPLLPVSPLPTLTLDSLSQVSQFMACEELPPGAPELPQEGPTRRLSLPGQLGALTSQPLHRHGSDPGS

Row | SMILES | intrinsic clearance (CLint) [1] [µL/min/mg] | half-life at 2 µM [2] [min] | MIC (Staphylococcus aureus [5]) [µg/mL] | MIC (Staphylococcus aureus [6]) [µg/mL] | MIC (Staphylococcus aureus [7]) [µg/mL] | IC50 (DNA gyrase [8]) [µM] | IC50 (Topoisomerase IV) [µM] | MIC (Staphylococcus aureus [9]) [µg/mL] | MIC (Staphylococcus aureus [10]) [µg/mL] | IC50 [11] [µM] | other results
1 | COc1ccc2nccc(CCN3CCC(NCc4cc5c(cn4)OCCO5)CC3)c2c1 | 2150 | 2.54 | – | – | – | – | – | – | – | – | –
2 | O=C(O)c1cn(C2CC2)c2cc(N3CCNCC3)c(F)cc2c1=O | – | – | – | – | – | – | – | – | – | – | Activity [3]: Active; Activity [4]: Active
3 | COc1ccc2ncc(F)c(C(O)C[C@H]3OC[C@H](NCc4ccc5c(n4)NC(=O)CO5)CO3)c2c1 (mixture of isomers) | – | – | 0.5 (≈ 1.03 µM) | 0.25 (≈ 0.516 µM) | 0.5 (≈ 1.03 µM) | 0.52 | 2.6 | ≤ 0.5 | 4 (≈ 8.26 µM) | > 50 | IC50 (K562): Not Active
4 | COc1ccc2ncc(F)c(CC[C@H]3OC[C@H](NCc4ccc5c(c4)OCCO5)CO3)c2n1 | 2240 | 2.43 | – | – | – | – | – | – | – | – | IC50 [12]: 23 µM
5 | O=c1ccc2ncc(=O)n3c2n1C[C@H]3CN1CCC(NCc2cc3c(cn2)OCCC3)CC1 [GEPOTIDACIN] | – | – | 0.25 (≈ 0.557 µM) | 0.25 (≈ 0.557 µM) | 0.25 (≈ 0.557 µM) | – | – | 0.25 (≈ 0.557 µM) | 8 (≈ 17.8 µM) | – | Activity [3]: Active; Activity [4]: Active
6 | COc1ccc2ncc(F)c(C[C@H](O)[C@H]3OC[C@H](NCc4cc5c(cn4)OCCO5)CO3)c2n1 | – | – | 0.125 (≈ 0.265 µM) | ≤ 0.25 | 0.125 (≈ 0.265 µM) | 0.039 | 1.3 | 0.25 (≈ 0.529 µM) | 4 (≈ 8.47 µM) | 145 | MIC50 (Staphylococcus aureus [13]): 0.25 µg/mL (≈ 0.529 µM); MIC50 (Enterococcus sp.): 0.12 µg/mL (≈ 0.254 µM); MIC50 (Streptococcus pneumoniae): 0.5 µg/mL (≈ 1.06 µM); MIC50 (Acinetobacter baumannii): 64 µg/mL (≈ 135 µM); MIC50 (Bacillus anthracis): 2 µg/mL (≈ 4.23 µM); MIC90 (Bacillus anthracis): 8 µg/mL (≈ 16.9 µM); IC50 (DNA gyrase [14]): 13 µM
7 | COc1ccc2ncc(F)c(C(O)C[C@H]3OC[C@H](NCc4ccc5c(c4)OCCO5)CO3)c2c1 (mixture of isomers) | 835 | 6.54 | 0.125 (≈ 0.266 µM) | 0.125 (≈ 0.266 µM) | 0.125 (≈ 0.266 µM) | 0.064 | 5.5 | 0.125 (≈ 0.266 µM) | 2 (≈ 4.25 µM) | 23.8 | IC50 [12]: 8 µM; fraction unbound [15]: 0.11; fraction unbound [16]: 0.11; fraction unbound [17]: 0.11; solubility thermodynamic [18]: 186 µM (≈ 87.5 µg/mL); MIC (Staphylococcus aureus [19]): 0.25 µg/mL (≈ 0.531 µM); MIC50 (Staphylococcus aureus [13]): 0.12 µg/mL (≈ 0.255 µM); MIC50 (Enterococcus sp.): 0.12 µg/mL (≈ 0.255 µM); MIC50 (Streptococcus pneumoniae): 1 µg/mL (≈ 2.13 µM); MIC50 (Acinetobacter baumannii): 32 µg/mL (≈ 68 µM); MIC50 (Bacillus anthracis): 2 µg/mL (≈ 4.25 µM); MIC90 (Bacillus anthracis): 8 µg/mL (≈ 17 µM)
